MT stabilize HCS: stabilizes microtubules in HeLa cells. HeLa tubulin immunostaining HCS, 24 h; share of cells brighter than vehicle mean+2SD. % tubulin-high responders, % at 10 µM. hit rate 0.83% among 200,000. AID 2205;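 active = plate Z-score above 3 for both tubulin-high and condensed-nucleus cell shares, with cell loss under 80%, at 10 µM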;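 also: anti alpha tubulin signal scored within the nucleus-defined area of each cell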
APP transl inh: APP translation inhibition | SH-SY5Y APP 5'UTR-luciferase reporter, luminescence | inhibition, % at 2 µM | hit rate 0.82% among 190,000;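 active = inhibition above a set limit, derived from the sample mean plus 3 SD, cut at about 45% in these data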
BaF3 parental: parental Ba/F3 viability inhibition as JAK2V617F counter-screen. CellTiter-Glo ATP luminescence. inhibition, % at 5.6 µM. hit rate 1.1% among 220,000. AID 1486;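 active = inhibition above a per-campaign cutoff, the mean inhibition of all tested compounds plus 3 SD, cut at about 27% in these data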
Ba/F3 V617F tox: loss of viability in JAK2V617F-driven Ba/F3 cells; Ba/F3 EpoR-JAK2V617F viability, ATP luminescence; inhibition, % at 5.6 µM; hit rate 1.1% among 220,000; AID 1446;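 active = inhibition above the campaign mean plus 3 SD over all tested compounds, cut at about 24% in these data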;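 also: cytokine-independent growth of Ba/F3 cells driven by EpoR plus mutant JAK2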
bCat nuc transl: beta-catenin nuclear translocation modulation. HeLa beta-catenin nuclear translocation, immunofluorescence imaging. nuclear translocation activity, % at 5 µM. hit rate 0.3% among 190,000. AID 1665;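 active = nuclear translocation activity above 50% at 5 µM, with a well cell count of 50 or more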;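 also: per-cell ratio of nuclear to cytoplasmic median beta-catenin stain intensity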
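assay system = human HeLa cells, endogenous beta-catenin | times = compound treatment 24 h, 37°C, 5% CO2 | detection = Anti-beta-catenin immunofluorescence on PFA-fixed, Triton-permeabilized cells, DAPI nuclei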
IEC-6 tox: kills IEC-6 intestinal cells in KLF5 counter-screen | AID 1825 | IEC-6 cytotoxicity, luminescence viability | inhibition, % at 5 µM | hit rate 0.78% among 290,000; in the data active = inhibition above about 22%
A number is an active result; . = inactive; / = no result given; ! = not active in a repeat. Shown are actives, neighbours in structure and some others; about 2.2% of the full set was active somewhere.

SMILES	MT stabilize HCS	APP transl inh	BaF3 parental	Ba/F3 V617F tox	bCat nuc transl	IEC-6 tox
Cc1sc2ncnc(NCC3(N4CCOCC4)CCCCC3)c2c1C	.	.	.	.	/	.
C[C@H]1O[C@@H](O[C@H]2[C@@H](O)C[C@H](O[C@H]3[C@@H](O)C[C@H](O[C@H]4CC[C@@]5(C)[C@H](CC[C@@H]6[C@@H]5C[C@@H](O)[C@]5(C)[C@@H](C7=CC(=O)OC7)CC[C@]65O)C4)O[C@@H]3C)O[C@@H]2C)C[C@H](O)[C@@H]1O	.	94	.	.	.	.
CCCCC(Sc1nc(N)c(NC(=O)c2ccco2)c(=O)[nH]1)C(=O)O (centres undefined)	/	/	/	/	/	.
CCN(CC)S(=O)(=O)c1cccc(-c2n[nH]c(=S)n2/N=C/c2ccc(Br)cc2)c1	.	.	94	.	.	.
CCn1cc(CCCC(=O)NCc2ccc(OC)cc2)c2ccccc21	/	/	/	/	/	.
COc1cccc(OC)c1C(=O)Nc1cc(C)nn1-c1nc2ccccc2[nH]1	9.3	.	.	.	.	.
O=C(/C=C/c1cccs1)Nc1cccc(NC(=O)/C=C/c2cccs2)n1	.	.	.	.	.	.
COc1cccc(CC(=O)NNC(=O)c2c(-c3ccccc3)noc2C)c1	/	/	.	.	.	.
COc1ccc(OC)c(NC(=O)Cc2coc3ccc4ccccc4c23)c1	.	68	.	.	.	.
COc1cc(C2Nc3cccc4cccc(c34)N2)ccc1O	/	/	/	/	/	.
CCOc1ccccc1/C=N/NC(=O)c1cccc(S(=O)(=O)N2CCOCC2)c1	.	.	.	.	.	.
CC(=O)Nc1ccc(S(=O)(=O)N(Cc2ccccc2)C(C)C)cc1	.	.	49.9	32.0	.	.
COc1ccc(CN(C(=O)/C=C/C(=O)c2ccc(OC)cc2O)C(C(=O)NC2CCCCC2)c2ccncc2)cc1 (centres undefined)	.	.	.	.	.	.
Cc1ccc(C(=O)N/C(=C\c2ccc(-c3ccc(Br)cc3)o2)C(=O)NCCCN(C)C)cc1	.	.	60.2	.	.	.
O=C(COc1ccc(-n2cnnn2)cc1)NC1CCCCC1	.	74	.	.	.	.
Cc1cc(-n2c(C)cc(C(=O)CSc3nc(N)cc(=O)[nH]3)c2C)no1	/	/	.	.	.	.
CC1=CC(C)C2(COC(c3ccc[n+](C)c3)OC2)C(C)C1 (centres undefined)	.	.	72.2	64.9	.	.
Cc1cc(NC(=O)C(C)SCC(=O)N(C)CC(=O)Nc2ccc(Br)cc2C)no1 (centres undefined)	/	/	/	/	/	.
COc1ccccc1-c1nnc2sc(-c3cc4ccccc4o3)nn12	.	.	79.7	88.2	94.4	58.1
C=CCn1c(-c2ccc(N)cc2)nc2ccccc21	.	.	.	.	/	.
COc1ccc(C2CC(c3c(O)cc(C)oc3=O)=NCCS2)c(OC)c1 (centres undefined)	.	93	.	.	110	.
C=CCNC(=S)/N=c1/ccccn1CC	/	/	28.8	.	.	.
CCc1nnc(NC(=O)CN2CCN(S(C)(=O)=O)CC2)s1	/	/	/	/	/	.
Cc1ccc(S(=O)(=O)N(C)CC(=O)O/N=C(\N)c2cccc(Br)c2)cc1	/	/	/	/	/	.
O=C(Nc1ccc([N+](=O)[O-])cc1)Nc1nc(-c2ccc(Cl)s2)cs1	.	56.3	.	.	.	.
SMILES	MT stabilize HCS	APP transl inh	BaF3 parental	Ba/F3 V617F tox	bCat nuc transl	IEC-6 tox
O=C(O)Cc1sc(Nc2cccc3ccccc23)nc1-c1ccc(Cl)cc1	/	/	/	/	/	.
Cc1nc2cc(-c3ccc(Cl)cc3)nn2c(NCCN(C)C)c1C	.	.	.	.	.	.
Cc1ccc(Cl)cc1N1CCN(C(=O)Cc2csc(Nc3nc(=S)[nH]c4ccccc34)n2)CC1	9.5	.	.	.	.	.
O=C(O)CC1S/C(=N/N=C/C=C/c2ccccc2)NC1=O (centres undefined)	.	.	97!	.	.	.
COc1ccc(OC)c(/C=C/C(=O)N(C)CC(=O)Nc2cc(C)ccc2C)c1	.	66	.	.	.	.
COc1ccc(C2C3=C(Nc4ncnn42)c2ccccc2CCC3)cc1 (centres undefined)	.	.	.	.	.	.
COc1cccc(-c2nnc(Nc3nc4c(F)cccc4s3)o2)c1	.	.	.	.	.	.
CC(C1CC2CCC1C2)n1c(-c2ccco2)n[nH]c1=S (centres undefined)	.	53.8	.	.	.	.
COc1cccc(-c2cc(=O)c3cc(NC(C)=O)ccc3[nH]2)c1	29.8	.	.	.	/	.
NNC(=O)c1ccc(Cn2cccn2)o1	/	/	.	.	.	.
